Vif inh: HIV Vif self-association inhibitors, primary screen, imaging, HEK293T, single point | HEK293T cells, Vif self-association by quenched fluorescence, 24 h | inhibition, % at 7.49 µM | 340,000 compounds, 0.35% hits; in the data active means inhibition above about 50%, passing the limit was not always enough; inconclusive means no clear call, values can overlap the other calls; inactive means below about 31%
aDG glyco up: activators of alpha-DG glycosylation, primary screen, uHTS, Pro5-aDG cells, AlphaScreen. alpha-DG glycosylation AlphaScreen (IIH6); 0% Pro5, 100% B10-LARGE cell signal. activation, % at 10 µM. 360,000 compounds, 0.22% hits;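 active means activation of at least 8% versus controls, or a plate z-score of at least 8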;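 further: Pro5 are CHO cells carrying HIG-tagged alpha-DG that lacks glycosylation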
N-glyco inh: increase of ERlucT glycosylation luciferase signal, primary screen, N-linked glycosylation inhibitor project, D54 ERlucT cells, luminescence, set 2; reporter increase, % at 12.5 µM; D54 ERlucT glycosylation luciferase reporter, 24 h; percent of 100 nM tunicamycin response; 360,000 compounds, 0.23% hits;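 active means mean luciferase reporter signal, scaled so untreated is 0 and the glycosylation-blocking control 100, at or above a set limit in every replicate; inconclusive means mean reaches the limit but not every replicate does; inactive means mean below the limit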;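 further: luciferase carries N-glycosylation sites so blocking glycosylation raises the light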
bovine MsrA act: bovine MsrA enzyme activators, primary screen, biochemical, absorbance, HTS | Methionine sulfoxide reductase A (Bos taurus) | purified bovine MsrA, absorbance read-out | activation, % at 10.6 µM | 360,000 compounds, 0.3% hits; in the data active means activation above about 7.5%
UCH37 inh: inhibitors of human UCH37 deubiquitinase, primary screen, biochemical, Ub-AMC cleavage, fluorescence; Ubiquitin carboxyl-terminal hydrolase isozyme L5 (Homo sapiens), Q9Y5K5; purified proteasome/UCH37; inhibition, % (concentration not given with the values); 330,000 compounds, 0.33% hits; AID 588478, 2011;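 active means mean inhibition over replicate wells above about 20%, limit read from the data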
Target sequence (Q9Y5K5 whole entry, looked up): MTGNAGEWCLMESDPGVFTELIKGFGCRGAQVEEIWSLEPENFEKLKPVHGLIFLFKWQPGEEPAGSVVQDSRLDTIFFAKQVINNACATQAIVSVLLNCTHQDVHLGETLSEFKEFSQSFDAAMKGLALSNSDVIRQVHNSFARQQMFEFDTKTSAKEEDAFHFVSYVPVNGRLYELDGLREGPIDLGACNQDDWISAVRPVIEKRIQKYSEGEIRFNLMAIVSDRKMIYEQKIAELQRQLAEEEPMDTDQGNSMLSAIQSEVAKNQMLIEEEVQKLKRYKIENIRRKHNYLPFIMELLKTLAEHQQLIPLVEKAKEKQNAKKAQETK
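Signal – fluorescence, ex 355 nm, em 460 nm · System – Proteasome-bound UCH37 · Input – 0.15 nM proteasome as dispensed · Timing – 30 min preincubation with enzyme, 25 min cleavage at room temperature · Read-out basis – percent inhibition of cleavage signal versus uninhibited and no-proteasome wells · Medium – Tris-HCl pH 7.4 with ATP-MgCl2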
MsrA inh: bovine MsrA enzyme inhibitors, primary screen, biochemical, absorbance, HTS | inhibition, % at 15.5 µM | AID 651718, 2012 | purified bovine MsrA, absorbance read-out | 360,000 compounds, 0.75% hits | Methionine sulfoxide reductase A (Bos taurus); in the data active means inhibition above about 4.5%
UCH37 reconfirm: retest of human UCH37 deubiquitinase inhibitors, confirmation, biochemical, Ub-AMC cleavage rate, fluorescence; shares compounds with UCH37 inh; inhibition, % at 20 µM; 480 compounds, 27% hits; Proteasome-bound UCH37;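 active means average inhibition over replicates above about 50%, so the earlier screening hit is confirmed, limit read from the data; inactive means the rest, counted as false positives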;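 further: based on cleavage rate fitted by regression over a 30 min kinetic read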
Of the large screens only hits and unclear results are named; the others gave an inactive call (follow-up assays come after a bar, where shown). Only some compounds are listed: those with a hit (about 1.9% of all), similar ones and a draw of the others.

Cc1[nH]n(-c2ccccc2)c(=O)c1C(C[N+](=O)[O-])c1ccc(Cl)cc1 (stereo unspecified)	UCH37 inh 41.5 | UCH37 reconfirm inactive
O=c1cc(-c2ccc(O)cc2)oc2c(O)c(O)c(O)c(O)c12	Vif inh inconclusive, UCH37 inh 69 | UCH37 reconfirm inactive
Cc1ccc(S(=O)(=O)N2CCOCC2)cc1C(=O)OCC(=O)c1c(N)n(C)c(=O)n(C)c1=O	none
CCC(=O)N(CC)C1=C(O)c2ccccc2C(=O)C1=O	UCH37 inh 37 | UCH37 reconfirm inactive
CCCCCC(=O)NNC(=S)NC(=O)c1ccccc1[N+](=O)[O-]	none
CCC(=O)N(C1=C(NC)C(=O)c2ccccc2C1=O)C(C)C	UCH37 inh 33.1 | UCH37 reconfirm inactive
Cc1ccc(NC(=O)CN2C(=O)S/C(=C/c3ccc(O)c([N+](=O)[O-])c3)C2=O)cc1C	UCH37 inh 28.2 | UCH37 reconfirm inactive
CC(=NNC(=O)c1ccccc1)c1nc2ccccc2n1C	none (no result: Vif inh, aDG glyco up, N-glyco inh, bovine MsrA act, MsrA inh)
CN1C(=O)/C(=C\C=C2/CCCN2C)N(C)C1=S	UCH37 inh 38.6 | UCH37 reconfirm inactive
Cc1[nH]n(-c2ccccc2)c(=O)c1C(C[N+](=O)[O-])c1ccc(F)cc1 (stereo unspecified)	none
Clc1ccc(C2=NNC(=NCC3CCCO3)SC2)cc1 (stereo unspecified)	UCH37 inh 51 | UCH37 reconfirm inactive
O=S1(=O)CCC(=NNc2ccccn2)c2cc(F)ccc21	none (no result: Vif inh, aDG glyco up, N-glyco inh, bovine MsrA act, MsrA inh)
O=C(O)CN1C(=O)/C(=C\c2cc(Br)ccc2OCc2ccc(F)cc2)SC1=S	UCH37 inh 27.3 | UCH37 reconfirm 68.7
CCCC#CCN1CCN(C23CC4CC(CC(C4)C2)C3)CC1	none
C=C(C)C1CC=C(C)C(=NNC(=O)COc2cccc(C)c2)C1 (stereo unspecified)	none (no result: Vif inh, aDG glyco up, N-glyco inh, bovine MsrA act, MsrA inh)
O=C(NCCNC(=O)c1ccc(-c2cccc(Cl)c2)o1)c1cnccn1	none (no result: UCH37 inh)
CCOC(=O)/C=C(\C)Sc1cc(O)c2ccccc2c1O	UCH37 inh 81, MsrA inh 41 | UCH37 reconfirm 82
CC(C)(C)CC(C)(C)c1ccc(OCC(=O)NN=Cc2ccc(S(=O)(=O)O)o2)cc1	none (no result: Vif inh, aDG glyco up, N-glyco inh, bovine MsrA act, MsrA inh)
CCOC(=O)C1CCN(C2=C(NS(=O)(=O)c3ccc(Cl)cc3)C(=O)c3ccccc3C2=O)CC1	none
CCCC[n+]1ccn(C2=C([O-])c3ccccc3C(=O)/C2=N\S(=O)(=O)c2ccccc2)c1	UCH37 inh 41.0 | UCH37 reconfirm inactive
CCN(CC)S(=O)(=O)c1cccc(NC(=O)COC(=O)CCC(=O)c2cccs2)c1	none (no result: MsrA inh)
Cc1ccc(C(=O)NC2(O)C(=O)c3ccccc3C2=O)cc1C	UCH37 inh 78.2 | UCH37 reconfirm 60.8
COC(=O)[C@@H](C)NC(=O)c1ccc2oc(CCc3ccccc3)nc2c1	none
COc1ccc2[nH]c(=O)c(CN(C(=O)NC3CCCCC3)C3CCCCC3)cc2c1	none
CC(=O)Nc1ccc(SC[C@H](Cc2ccccc2)N2CC[C@@H](C(C)(C)C)CCC2=O)cc1	none
Cc1ccnc(SCC(=O)N2CCc3ccccc3C2)n1	none
CC(CC(=O)Nc1ccc(OCc2ccccc2)cc1)=NNC(=O)C(=O)Nc1ccc(C)c(Cl)c1	none (no result: Vif inh, aDG glyco up, N-glyco inh, bovine MsrA act, MsrA inh)
COc1cc(C=NNC(=O)c2ccncc2)ccc1OC(=O)c1cccc(F)c1	none (no result: Vif inh, aDG glyco up, N-glyco inh, bovine MsrA act, MsrA inh)
O=C(N=Nc1c(O)[nH]c2ccc([N+](=O)[O-])cc12)c1ccccc1[N+](=O)[O-]	UCH37 inh 61 | UCH37 reconfirm inactive
CC(C)c1ccc(S(=O)(=O)N=C2C=C(Sc3ncn[nH]3)C(=O)c3ccccc32)cc1	UCH37 inh 67 (no result: Vif inh, aDG glyco up, N-glyco inh, bovine MsrA act, MsrA inh) | UCH37 reconfirm 62
CCCSc1nc(C)c2cc(C)cc(C)c2n1	none

Screens: PubChem BioAssay, several laboratories
